Data taken from ChEMBL document CHEMBL4513216, “Probing the Open Global Health Chemical Diversity Library for Multistage-Active Starting Points for Next-Generation Antimalarials” (ACS Infect Dis, 2020).

assay: Toxicity liver stage against HepG2, at 10uM; assay type: cell-based; design: test concentration 10 uM, cell line HepG2-A16-CD81EGFP; conditions: human, HepG2-A16-CD81EGFP cells; read-out: INHIBITION
Outline: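 Uninfected HepG2-A16-CD81EGFP cells, 3 × 10^3 per well, 1536-well, plated on prespotted compound at 10 μM final, parasite-free screening media added to match infected plates; puromycin 10 μM positive, DMSO 0.5% negative; run in parallel with 48 h PbLuc assay at 37 °C, 5% CO2; viability by CellTiter-Glo luminescence, normalized to controls.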

Row | SMILES | cytotoxicity at 10 µM [%]
1 | CCOC(=O)C1(NC(=O)CCNc2cc(C)ccc2OC)CCCCC1 | 6.47
2 | CC(C)n1ccc(CN2CCN(c3cc(NC4CC4)nc(N)n3)CC2)c1 | -1.45
3 | CNC(=O)C1Cn2ccnc2C2(CCN(Cc3cccnc3)CC2)O1 (stereo unspecified) | -3.37
4 | CC(C)CN1CCC(NCCNc2cccnc2)CC1 | -5.25
5 | CNC(=O)C1(N2CCC[C@H]2C(=O)NC2CCCCC2)CCOCC1 | -1.25
6 | CCS(=O)(=O)N1C[C@H]2CC[C@@]3(N=C(C)N(CC(C)C)C3=O)[C@H]2C1 | -85
7 | O=C(N1CCOCC1)N1CCc2ncnc(Oc3cccnc3)c2CC1 | -0.82
8 | CC(C)OC(=O)N1CCCC(c2nccn2Cc2ccncc2)C1 (stereo unspecified) | 4.56
9 | Cc1cn2nc(N3CCCC3CC(C)(C)C)sc2n1 (stereo unspecified) | 3.46
10 | COc1cc(S(=O)(=O)N2C[C@@H](C)[C@@](C)(O)C2)c(C)cc1C | -2.06
11 | CNc1nc2cn(CCc3ccc(Cl)cc3)c(=O)c-2c[nH]1 | 5.2
12 | COC(=O)c1cccc2nc([C@H]3CCN(CC(C)C)C3)oc12 | -2.13
13 | Cc1nnc([C@@]23CCO[C@@H]2CCN(Cc2ccc4c(c2)OCO4)C3)o1 | -102
14 | CN(CCc1ccccn1)C(=O)C1Cc2ccccc2CN1C (stereo unspecified) | 1.47
15 | CN(C)[C@@H]1CCN(C(=O)c2ccco2)[C@H]1Cc1cnn(C)c1 | -81.9
16 | O=C(CN1CCC2(CCCCC2)C1)NCC(F)(F)F | -10.5
17 | CC(C1CC1)N(C(=O)CNc1ccc(C#N)cc1)C1CC1 (stereo unspecified) | -5.28
18 | O=C1CC2(CCN(Cc3cccnc3)C2)CN1c1cccc(F)c1 (stereo unspecified) | -147
19 | Cc1cc(C)c(CNC(=O)CCC2CCCO2)c(=O)[nH]1 (stereo unspecified) | 5.1
20 | CC(C)c1csc(C2CCCN(C(=O)c3ccc(=O)n(C)n3)C2)n1 (stereo unspecified) | 9.24
21 | COC1C[C@@H]2CN(C(=O)c3ccc(C)s3)C[C@@H]2C1 (stereo partly specified) | -2
22 | COCCNC(=O)[C@H]1C[C@@H]2CCN(c3ncccn3)C[C@H]2O1 | -17.1
23 | O=C(c1cccc2c1OCO2)N1CCCC1c1noc(C2CC2)n1 (stereo unspecified) | -23.2

Row | SMILES | cytotoxicity at 10 µM [%]
24 | Cc1cc(CN(C)c2nc(-c3ccccn3)nc3c2CCNCC3)n[nH]1 | -5.48
25 | CC(C)[C@H](CO)Nc1nccc(-c2c[nH]nc2-c2ccncc2)n1 | -4.66
26 | COc1cc(N2CCC3(CC2)CCN(c2cccnc2)C3=O)ncn1 | -116
27 | CN(Cc1cc2n(n1)CCNC2)Cc1noc(C2CCC2)n1 | 15.2
28 | CCO[C@H]1CO[C@@]2(CCCN(S(=O)(=O)c3cccnc3)C2)C1 | -86.2
29 | CCn1nc(C)cc1C(=O)OCC1CC(=O)N(Cc2ccccc2)C1 (stereo unspecified) | 6.68
30 | O=C(c1ccco1)N1CCCC(c2cc(C(F)(F)F)[nH]n2)C1 (stereo unspecified) | -16.1
31 | COC(CNC(=O)c1cn(C)nn1)c1ccc(C)s1 (stereo unspecified) | -8.11
32 | Cc1ccc(OCc2occc2C(=O)N2C[C@@H]3C(CN(C)C)[C@@H]3C2)cc1 (stereo partly specified) | -1
33 | Cc1nc(C(C)N(C)Cc2nc(CCC(C)C)no2)c(C)s1 (stereo unspecified) | -4.76
34 | CC(C)c1cc(COCCCC(=O)O)no1 | 11.1
35 | CN1CCN(CC(NCc2ccc(F)c(F)c2)c2ccccc2)CC1 (stereo unspecified) | -10
36 | CCOC(C)c1nc(COc2nc(C)no2)cs1 (stereo unspecified) | -1.64
37 | N#Cc1cccnc1NCc1ccc(S(=O)(=O)NC2CC2)cc1 | 6.25
38 | COc1ccc(-c2nccnc2C2CCN(C(C)=O)CC2)cc1 | -4.43
39 | Fc1cccc(CN2C[C@@H]3COC[C@]3(COCc3ccncc3)C2)c1 | -61.1
40 | CCc1nc(C2CCCN2C(=O)c2cc[nH]n2)no1 (stereo unspecified) | -15.6
41 | Cc1cc(CN2CCc3nc(C)n(C)c(=O)c3CC2)[nH]n1 | -7.92
42 | CC(C)c1nc(CNC(C(=O)N2CCOCC2)C(C)C)no1 (stereo unspecified) | 6.43
43 | CCOc1ccc(C#N)cc1NC(=O)N1CCCC(NC(=O)CC)C1 (stereo unspecified) | 0.711
44 | COc1ccc(Cc2noc(C3=NN(C)C(=O)CC3)n2)cc1OC | 13.3
45 | Cc1nccn1CCN(C)C(=O)C1CCN(C(=O)C2CCC2)CC1 | -1.45
46 | CCn1nc(CC(C)C)cc1C(=O)N1C[C@H](O)[C@@H](N2CCCCC2)C1 | 20.7

Row | SMILES | cytotoxicity at 10 µM [%]
47 | Cc1cc(C)c2cc(CNCC3CCCO3)c3nn(C)c(=O)n3c2c1 (stereo unspecified) | -4.63
48 | NS(=O)(=O)CCNC(=O)C1(c2ccccc2)CC1 | -0.18
49 | Cc1cccc(N2CCN(C(=O)CCCC(=O)N(C)C)C(C)C2)n1 (stereo unspecified) | 14.6
50 | CC(C)(C)c1cc(=O)[nH]c(C2(N)CCCCC2)n1 | 16.5
51 | CCNC(=O)[C@@H]1C[C@H](N)CN1C(=O)C1(c2ccc(OC)cc2)CCCC1 | 5.67
52 | CSCC(=O)N1C[C@@H]2CC[C@H]1CN(Cc1ccccc1)C2 | -14.9
53 | O=C(NCCc1ccccn1)N1CCSC2(CCCCC2)C1 | -18.6
54 | Cn1cc(C2CC(=O)NC23CCN(C(=O)c2cccnc2)CC3)cn1 (stereo unspecified) | -79.7
55 | CN(CCCc1cnn(C)c1)C(=O)C1CCCN(C2CCCC2)C1 (stereo unspecified) | -7.17
56 | Cc1cccc(C(=O)N2CCN(C(=O)Cc3ccccn3)CC2)c1C | -12.3
57 | CN(CCc1ccccc1)Cc1cc(C(=O)N2CCN(C)C(=O)C2)no1 | -11.6
58 | Cc1cnn(CC2CN(Cc3csc(C(C)C)n3)CCO2)c1 (stereo unspecified) | 5.58
59 | Cn1ccnc1Sc1ncc(C(=O)N2CCCCC2)cc1Cl | -61
60 | CCc1nc2c(NCC3COc4c(cccc4OC)C3)ncnc2o1 (stereo unspecified) | -0.164
61 | CCOC(=O)c1sc(NC(=O)C(C)C)c(C#N)c1C | -15.9
62 | CC(C)N(C)CC(=O)Nc1ccc(-n2ccc(C(N)=O)n2)cc1 | -3.54
63 | Cc1ccnn1CCCNC(=O)C1CCN(S(C)(=O)=O)CC1 | 3.63
64 | N#Cc1ccc(N2CCC3(CC2)CC(Oc2cccnc2)CO3)cc1 (stereo unspecified) | 50.9
65 | COCCN1C(=O)[C@@H]2CC[C@H]1CN(C(=O)CCc1n[nH]c(C)c1C)C2 | 13.5
66 | CCc1nc(CN(C(C)=O)C2CCN(Cc3ccccc3F)C2)no1 (stereo unspecified) | -12.3
67 | Cn1cc(C(=O)NCc2ccc(N3CCCC3)nc2)ccc1=O | -3.72
68 | c1cnc(Nc2cc(CCC3CCNCC3)ccn2)cn1 | 55.7
69 | NC(=O)c1cnn2c(C3CCCN(C4CCOCC4)C3)ccnc12 (stereo unspecified) | 4.34

Row | SMILES | cytotoxicity at 10 µM [%]
70 | O=C(NCCc1cccc(F)c1)C1(n2cnnn2)CCCCC1 | 1.04
71 | CCOCC(O)CN1CCN(C(=O)c2ccc(OC)cc2F)CC1 (stereo unspecified) | -11.9
72 | CCOc1ccccc1C(=O)N(C)C(C)c1ccc(S(C)(=O)=O)cc1 (stereo unspecified) | 12.9
73 | COCCCN1CCCC1c1noc(C2CC2)n1 (stereo unspecified) | -11.5
74 | O=C(NC1CCCCC1)NC1CCCc2c1cnn2CCO (stereo unspecified) | 8.39
75 | O=C(NCCNc1cncc(Br)c1)c1ccc(O)cc1 | 3.73
76 | Nc1nccnc1CC1CCCN(Cc2c[nH]c3ccccc23)C1 (stereo unspecified) | 2.81
77 | Cn1nnc2c1CCN(C(=O)C1CCC1)C2COCCN1CCCC1 (stereo unspecified) | 11
78 | COCCOCCNc1cncc(Br)c1 | -1.33
79 | Cc1cc(CN(C)C(=O)C2CCCN(C(=O)c3cccs3)C2)no1 (stereo unspecified) | -17
80 | c1cnn(CC2CN(Cc3csc(-c4ccsc4)n3)CCO2)c1 (stereo unspecified) | 3.23
81 | CC1CCN(c2ccc(=O)n(CC(=O)NCCc3ccccc3)n2)CC1 | 0.277
82 | COCC(=O)N1CCC(c2cc(C(F)(F)F)c3c(C)noc3n2)CC1 | -28
83 | CS(=O)(=O)CCNCc1ccc(OCc2ccncc2)cc1 | -134
84 | CC(C)NC(=O)N1CCN(CCn2cccn2)c2ncccc2C1 | -100
85 | O=C(NCCNS(=O)(=O)c1ccc(C(F)(F)F)cc1)c1ccoc1 | -1.36
86 | CN1CC(=O)N(c2cccc(F)c2)CC12CCN(Cc1cccnc1)C2 (stereo unspecified) | 9.69
87 | Cn1ccc(NC2CCN(C3CC3)C2=O)n1 (stereo unspecified) | 7.31
88 | COc1ccc(-n2nnnc2C2(NCc3ccco3)CCCCC2)cc1 | 9.65
89 | O=C(NCc1nc(C2CC2)no1)N1CCOC(c2cccc(F)c2)C1 (stereo unspecified) | -44.6
90 | CCOC(=O)c1cn(CC(O)c2ccccc2OC)nn1 (stereo unspecified) | -4.06
91 | Cc1nc(C)n(CC2CCCN2CC(=O)Nc2cc(C)on2)n1 (stereo unspecified) | -2.11
92 | CCc1nc(CCNC(=O)Nc2cccc(C(=O)NC)c2C)cs1 | -11.2

Row | SMILES | cytotoxicity at 10 µM [%]
93 | CCc1nnsc1C(=O)NCCn1nc2ccccn2c1=O | -2.04
94 | CNc1nccnc1C1CN(C(=O)c2cc[nH]n2)CCO1 (stereo unspecified) | -12.3
95 | CSCC(=O)Nc1nccn1Cc1ccc(Br)cc1 | -45.8
96 | CCN(Cc1ccoc1)C(=O)C1CN(C(=O)OC(C)(C)C)C1 | -0.743
97 | COc1cccc(CN2CCC(Cc3cnc(CN(C)C)cn3)CC2)c1 | -2.82
98 | Cc1ccc(C)c(CC(=O)NC2CCC(N3C(=O)CCC3=O)CC2)c1 (stereo unspecified) | -1.32
99 | Nc1nc(C2CCN(C(=O)c3cnco3)CC2)cs1 | -3
100 | Cc1nc(C(=O)N(C)C)nn1-c1ccccc1C(C)C | -0.665
101 | COc1cccc(COCC(=O)N2CCC(CC(N)=O)CC2)c1 | -4.56
102 | Cc1ccc(CNC2CCN(CCc3ccncc3)CC2)s1 | -13.9
103 | CCOCCn1c(=O)n(CCC=C(C)C)c2cc(C(=O)O)cnc21 | -2.85
104 | CN(C)[C@@H]1CCN(S(=O)(=O)c2cn(C)cn2)[C@H]1Cc1cccnc1 | 9.79
105 | Cc1ncsc1CCN(C)C(=O)CN1CCCCCC1=O | -7.67
106 | COc1ccc(CC(=O)NC(CC(=O)O)c2ccc(F)cc2)cc1OC (stereo unspecified) | 0.902
107 | CNc1ccnc(N2CC[C@@](O)(C3CCOCC3)[C@H](C)C2)n1 | 8.64
108 | Cc1cnc(N2CCOC3(COCCN(c4nccs4)C3)C2)nc1 (stereo unspecified) | -114
109 | CC1(C)CNC(=O)CN(C(=O)CCc2ccccc2)C1 | -8.57
110 | Cc1nc2c(c(NCCCN3CCOCC3)n1)CCN(C)C2 | 8.12
111 | Cc1ncsc1C(=O)NC1CCN(CCCC#N)CC1 | -14.7
